Test results as given in ChEMBL document CHEMBL1130090, “Antitumor agents. 174. 2',3',4',5,6,7-Substituted 2-phenyl-1,8-naphthyridin-4-ones: their synthesis, cytotoxicity, and inhibition of tubulin polymerization” (J Med Chem, 1997).
pIC50: −log10 of the molar value.

What was measured:
Format in all cases: functional
[1] = tested on: SK-MEL-5; assay: Concentration which reduced cell growth to 50 % of level against SK-MEL-5 melanoma cell line; conditions: Homo sapiens
[2] = tested on: U-251; assay: Concentration which reduced cell growth to 50 % of U251 cancer line; conditions: Homo sapiens
[3] = biological target: Tubulin beta chain (Bos taurus, UniProt Q6B856); assay: Inhibition of bovine tubulin polymerization
[4] = tested on: MDA-N; assay: Concentration which reduced cell growth to 50 % of level against MDA-N breast cancer line; conditions: Homo sapiens
[5] = tested on: Tumor Cell line; assay: Cytotoxic effect in human tumor cell lines, tested by the National Cancer Institute; conditions: read-out: Average LogGI50 (converted)
[6] = tested on: NCI-H460; assay: compound was tested for concentration which reduced cell growth to 50 % of level against NCI-H460 non -small-cell lung cancer cell line; conditions: Homo sapiens
[7] = tested on: HL-60; assay: Concentration which reduced cell growth to 50 % of level against HL-60 (TB) leukemia cell line; conditions: Homo sapiens
[8] = tested on: MDA-MB-435; assay: Concentration which reduced cell growth to 50 % of level against MDA-MB-435 breast cancer line; conditions: Homo sapiens
[9] = tested on: 786-0; assay: Concentration which reduced cell growth to 50 % of level against 786-0 renal cancer line; conditions: Homo sapiens
[10] = tested on: PC-3; assay: Concentration which reduced cell growth to 50 % of level against PC-3 prostate cancer line; conditions: Homo sapiens
[11] = tested on: SF-295; assay: Concentration which reduced cell growth to 50 % of level against SF-295 CNS cancer line; conditions: Homo sapiens
[12] = tested on: OVCAR-3; assay: Concentration which reduced cell growth to 50 % of level against OVCAR-3 ovarian cancer line; conditions: Homo sapiens
[13] = tested on: HCT-116; assay: Concentration which reduced cell growth to 50 % of level against HCT116 colon cancer cell line; conditions: Homo sapiens
[14] = biological target: Tubulin alpha chain (Sus scrofa) (UniProt P02550); assay: Inhibition of colchicine binding and evaluated only when polymerization IC50 <=1 uM
How it was run: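 Electrophoretically homogeneous bovine brain tubulin (1.0 µM) incubated 20 min at 37 °C with 5.0 µM [3H]colchicine and 5.0 µM inhibitor in 1.0 M monosodium glutamate (pH 6.6), 1 mM MgCl2, 0.1 mM GTP, 5% (v/v) DMSO. Mixtures filtered through two stacked DEAE-cellulose filters and washed with water. Bound radioactivity counted by liquid scintillation.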

Sequence of Tubulin beta chain (Q6B856 whole entry): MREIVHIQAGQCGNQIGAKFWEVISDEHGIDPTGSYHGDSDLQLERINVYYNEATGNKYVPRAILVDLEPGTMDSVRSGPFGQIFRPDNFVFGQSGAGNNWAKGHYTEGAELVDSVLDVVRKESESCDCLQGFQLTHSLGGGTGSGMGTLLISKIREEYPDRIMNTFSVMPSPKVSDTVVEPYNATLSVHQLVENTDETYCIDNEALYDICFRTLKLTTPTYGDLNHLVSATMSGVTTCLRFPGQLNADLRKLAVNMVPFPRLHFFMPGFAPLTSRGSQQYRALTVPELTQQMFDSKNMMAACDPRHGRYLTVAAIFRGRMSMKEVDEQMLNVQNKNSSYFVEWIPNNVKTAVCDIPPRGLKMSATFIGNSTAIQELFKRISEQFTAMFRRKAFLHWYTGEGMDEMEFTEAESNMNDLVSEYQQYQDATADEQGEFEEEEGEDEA
Sequence of Tubulin alpha chain (Sus scrofa) (P02550 whole entry, looked up): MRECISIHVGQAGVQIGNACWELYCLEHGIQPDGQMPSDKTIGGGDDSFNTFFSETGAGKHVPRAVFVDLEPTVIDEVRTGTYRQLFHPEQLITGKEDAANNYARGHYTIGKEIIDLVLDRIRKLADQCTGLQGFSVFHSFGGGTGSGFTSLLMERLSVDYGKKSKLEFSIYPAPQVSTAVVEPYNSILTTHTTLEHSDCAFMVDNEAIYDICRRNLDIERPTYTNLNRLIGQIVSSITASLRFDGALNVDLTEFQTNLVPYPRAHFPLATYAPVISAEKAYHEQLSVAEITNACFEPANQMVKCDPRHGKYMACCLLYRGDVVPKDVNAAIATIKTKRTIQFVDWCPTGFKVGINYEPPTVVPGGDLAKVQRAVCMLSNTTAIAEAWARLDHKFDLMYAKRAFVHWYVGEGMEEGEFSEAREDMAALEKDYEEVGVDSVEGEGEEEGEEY

Question: `Cc1ccnc2nc(-c3ccc(F)cc3)cc(O)c12` was tested. Which GI50 [1] did it give?
Answer: The GI50 was 16.2 µM.

Question: And the GI50 [2]?
Answer: Its GI50 is 36.3 µM.

Question: And the pIC50 [3]?
Answer: Its pIC50 is 4.74.

Question: What about the GI50 [4] of the same compound?
Answer: Its GI50 is 3.55 µM.

Question: And the GI50 [5]?
Answer: Its GI50 is 38 µM.

Question: What about the GI50 [6] of the same compound?
Answer: Its GI50 is 32.4 µM.

Question: What about the GI50 [7] of the same compound?
Answer: Its GI50 is 4.79 µM.

Question: What about the GI50 [8] of the same compound?
Answer: Its GI50 is 2.88 µM.

Question: And the GI50 [9]?
Answer: The GI50 was 33.9 µM.

Question: And the GI50 [10]?
Answer: The GI50 was 51.3 µM.

Question: And the GI50 [11]?
Answer: Its GI50 is 79.4 µM.

Question: And the GI50 [12]?
Answer: Its GI50 is 56.2 µM.

Question: What about the GI50 [13] of the same compound?
Answer: The GI50 was 16.2 µM.

Question: What does the source list for `COc1ccccc1-c1cc(O)c2c(C)ccnc2n1`?
Answer: GI50 [1]: 22.4 µM; GI50 [2]: 35.5 µM; pIC50 [3]: 4.70; GI50 [4]: 8.32 µM; GI50 [5]: 2.82 µM; GI50 [6]: 24 µM; GI50 [7]: 20.9 µM; GI50 [8]: 6.46 µM; GI50 [9]: 60.3 µM; GI50 [10]: 20.9 µM; GI50 [11]: 23.4 µM; GI50 [12]: 12.9 µM; GI50 [13]: 7.59 µM

Question: Which results are given for `COc1cccc(-c2cc(O)c3c(C)cc(C)nc3n2)c1`?
Answer: GI50 [1]: 0.288 µM; GI50 [2]: 0.17 µM; pIC50 [3]: 6.06; GI50 [4]: < 0.01 µM; GI50 [5]: 0.646 µM; GI50 [6]: 0.447 µM; inhibition [14]: 22%; GI50 [7]: 0.174 µM; GI50 [8]: < 0.01 µM; GI50 [9]: 0.437 µM; GI50 [10]: 0.309 µM; GI50 [11]: 0.417 µM; GI50 [12]: 0.251 µM; GI50 [13]: 0.407 µM

Question: Which results are given for `COc1ccc(-c2cc(O)c3c(C)cc(C)nc3n2)cc1`?
Answer: GI50 [1]: 17.8 µM; GI50 [2]: 91.2 µM; pIC50 [3]: < 4.40; GI50 [4]: 33.1 µM; GI50 [5]: 33.1 µM; GI50 [6]: 40.7 µM; GI50 [7]: 15.5 µM; GI50 [8]: 28.8 µM; GI50 [9]: 58.9 µM; GI50 [10]: 24 µM; GI50 [11]: 42.7 µM; GI50 [12]: 32.4 µM; GI50 [13]: 36.3 µM

Question: Which results are given for `Cc1cc(C)c2c(O)cc(-c3ccc(Cl)cc3)nc2n1`?
Answer: GI50 [1]: 14.1 µM; GI50 [2]: 30.2 µM; pIC50 [3]: 4.49; GI50 [4]: 3.63 µM; GI50 [5]: 19.5 µM; GI50 [6]: 22.4 µM; GI50 [7]: 25.1 µM; GI50 [8]: 4.07 µM; GI50 [9]: 21.4 µM; GI50 [10]: 6.31 µM; GI50 [11]: 16.2 µM; GI50 [12]: 18.2 µM; GI50 [13]: 14.8 µM

Question: What does the source list for `COc1ccc(-c2cc(O)c3cc(C)cnc3n2)cc1`?
Answer: GI50 [1]: 3.72 µM; GI50 [2]: 4.17 µM; pIC50 [3]: 5.11; GI50 [4]: 1.7 µM; GI50 [5]: 6.17 µM; GI50 [6]: 4.07 µM; GI50 [7]: 2.29 µM; GI50 [8]: 1.82 µM; GI50 [9]: 5.13 µM; GI50 [10]: 5.37 µM; GI50 [11]: 5.25 µM; GI50 [12]: 2.95 µM; GI50 [13]: 4.17 µM
